Assay results of several laboratories.
Target: Epithelial discoidin domain-containing receptor 1 (DDR1, Homo sapiens, UniProt Q08345)

Compound	observed	method	concentration	remaining binding
O=C(NCC1CCOCC1)c1n[nH]cc1NC(=O)c1c(F)cccc1F	binding	competition with immobilised ligand	1 µM	100%
O=C(c1ccc(Nc2nccc(-c3cc4ccccc4s3)n2)cc1)N1CCC(N2CCCC2)CC1	binding	competition with immobilised ligand	1 µM	2.1%
CC(=O)Nc1c(C(C)=O)c(=O)n(C)c2nc(-c3ccc(Cl)cc3Cl)c(-c3ccc(Cl)cc3)cc12	cell-free assay	competition with immobilised ligand	1 µM	100%
C[C@@H]1CCN(c2nccc(-c3cnn4ncccc34)n2)C1	binding	–	1 µM	100%
Nc1ncc2c(n1)-c1c([nH]c3ccc(C#CC4CC4)cc13)CCCC2	binding	competition with immobilised ligand	1 µM	100%
c1cncc(-c2cccc(Nc3nccc(NC4CCCCC4)n3)c2)c1	binding	competition with immobilised ligand	10 µM	27%
CCCOc1ccc([C@H]2[C@H](C(=O)O)[C@@H](c3ccc4c(c3)OCO4)CN2CC(=O)Nc2c(CC)cccc2CC)cc1	cell-free assay	competition with immobilised ligand	1 µM	100%
O=C(c1ccc(Nc2ncc(Cl)c(-c3ccc(Cl)s3)n2)cc1)N1CCC(N2CCCC2)CC1	binding	competition with immobilised ligand	1 µM	12%
FC(F)(F)c1ccc2c(c1)nc(-c1cccnc1)n2C1CC1	cell-free assay	competition with immobilised ligand	1 µM	100%
FC(F)(F)Oc1cccc(-c2cnc3ccc(-c4ccncc4)nn23)c1	cell-free assay	competition with immobilised ligand	5 µM	48%
CN(C)c1ncc(F)c(-c2cnn3ncccc23)n1	binding	–	1 µM	89%
COc1cnc(Nc2cccc(S(N)(=O)=O)c2)nc1N1CCN(c2ccccc2)C(=O)C1	binding	competition with immobilised ligand	1 µM	100%
CN(C)c1nccc(-c2cnn3ncccc23)n1	binding	–	1 µM	100%
CC(=O)c1c(NS(C)(=O)=O)c2cc(-c3ccc(Cl)cc3)c(-c3ccc(Cl)cc3Cl)nc2n(C)c1=O	cell-free assay	competition with immobilised ligand	1 µM	100%
CN(CCCC(F)(F)F)c1nccc(-c2cnn3ncccc23)n1	binding	–	1 µM	100%
Cc1cnc(Nc2ccc(C(=O)N3CCC(N4CCCC4)CC3)cc2)nc1-c1cc2ccccc2s1	binding	competition with immobilised ligand	1 µM	0.1%
N[C@H]1CCN(c2nccc(-c3cnn4ncccc34)n2)C1	binding	–	1 µM	100%
CS(=O)(=O)N1CCCC(NC(=O)[C@H](CCC2CCCCC2)NC(=O)c2ccc(CNc3ncnc4c3nnn4-c3ccccc3)cc2)C1 (some centres unmarked)	cell-free assay	competition with immobilised ligand	0.1 µM	89%
CN(c1nccc(-c2cnn3ncccc23)n1)C1CC1	binding	–	1 µM	80%
O=C(O)c1cc(-c2ccc(C3CCNCC3)cc2)c2ccc(-c3ccc(C(F)(F)F)cc3)cc2c1	cell-free assay	competition with immobilised ligand	1 µM	100%
